# Measured values: the EternaBench riboswitch data
# System: MS2 coat protein
# Assay: apparent Kd, MS2 coat protein; higher = weaker binding; RNA-MaP array
# Outline: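 On an Illumina sequencing chip, sequenced DNA templates served for transcription of the designed RNAs, which were then bound at room temperature by fluorescently labeled MS2 coat protein at 1.5 nM to 3 μM, with or without input ligand. Apparent Kd is the median of the fits to each cluster's binding curve. Only designs measured on at least 10 clusters were kept.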
# [1] = designed as: ON switch for flavin mononucleotide, no ligand
# [2] = ligand present: flavin mononucleotide, designed as: ON switch for flavin mononucleotide
# [3] = designed as: OFF switch for flavin mononucleotide, no ligand
# [4] = ligand present: flavin mononucleotide, designed as: OFF switch for flavin mononucleotide
# [5] = designed as: ON switch for tryptophan, no ligand
# [6] = ligand present: tryptophan, designed as: ON switch for tryptophan
# [7] = designed as: OFF switch for theophylline, no ligand
# [8] = ligand present: theophylline, designed as: OFF switch for theophylline
Sequence,apparent Kd [1] [nM],apparent Kd [2] [nM],apparent Kd [3] [nM],apparent Kd [4] [nM],also measured
UCUCAUAUGGAAGGAUAUCAUACCUUGUCGAGAUGAGAAGGUCCGUAUGGACAUAACAUGAGGAUCACCCAUGUUUCUUGUGUU,188,128,–,–,–
ACCAGGCAAGGAUAUGGUUCUGUAAACAUGAGGAUCACCCAUGUAUUUAAUUCAUGUUGGCCAGAAGGUGCUUUCG,–,–,14.8,13.3,–
UUUGCAGUCGAGAAGGCAAACACAUGAGGAUCACCCAUGUAGACGAGGUAUGUUAUUUCGGGAGUUGAGGAUAUCGUGGUAGGU,27.8,13.8,–,–,–
GCUGCCUGGACAUGAGGAUCACCCAUGUGGACAAUACUGGCUUAGGAUAUUUGAUUGAAGUUUGGAAAGAAGGAAGCAUACAGC,–,–,9.17,8.14,–
GACAUAUGCUAUGCGCAGGCUACCCUCAGCCGAGGACCGGUACGGCCGCCACUCGUACUACCACAUGAGGAUCACCCAUGUUAUC,–,–,–,–,"apparent Kd (designed as: OFF switch for tryptophan, no ligand): 17.2 nM; apparent Kd (ligand present: tryptophan, designed as: OFF switch for tryptophan): 18.2 nM"
UGAAAUUUGGAGAAGGGACGCACGUGGUAGUGGCUACAUGAGGAUCACCCAUGUUAAUUGAUCAGUCAGGAUAUCCGGUUGUUC,–,–,18.1,22.1,–
AGCCCACAUGAGGAUCACCCAUGUACUUGGUCCUCAGGAUAUCUAGUUCCAUAUUACAAAAGAGAAGGGAGGAUUG,110,14.6,–,–,–
AGGAAAGAAGAAGGAUAUCAGUUACGGACAUGAGGAUCACCCAUGUACGUAGGGUGAACCCUGAUUGAGAAGGUCUGUGUUUUA,23.1,13.4,–,–,–
GCAAUUUGACGAGGAUAUGGUCUAUUUUUUUACCCAGAAGGCGUCGCCCACAUGAGGAUCACCCAUGUUCAUGGAUAGGAAAUA,–,–,11.9,–,–
GUAGAGUCAGGAUAUGUCAACUGCUCUGUAAAGCUUGGUCGACAGAAGGGACAUGAGGAUCACCCAUGUGAAGG,–,–,34.1,56.5,–
GCGACACUCACGGCCGCCACUGAUUAGCCCAGUAUGGAGCCCACACAUGAGGAUCACCCAUGUCACAGGACCGGGUGGGUCUAUU,–,–,–,–,apparent Kd [5]: 25.8 nM; apparent Kd [6]: 26.8 nM
UGACACAUGAGGAUCACCCAUGUCGCGAAACGAGGACCGGUACGGCCGCCACUCGCACAAACUCCUCUCCAGCACCAGCUUUUAG,–,–,–,–,apparent Kd [5]: 19.4 nM; apparent Kd [6]: 15.5 nM
AUAACUGCAGGAUAUACAGGAACGCCUAGAAGGAUCCUGGAACAUGAGGAUCACCCAUGUAGAAGGGCACGUUU,–,–,12.3,14.4,–
CGGGUAACCGAGAAGGACUUAAGACUACGUUAAGUAGGAUAUCGAUUUGUUACAUGAGGAUCACCCAUGUCUGGUCUUGACCGC,–,–,8.66,9.67,–
GUCAACACAGUAGGAUAUCCAAUGCGUAAGCUCGGAGAAGGACUUAACUAGCAGUUUGAUCGACAUGAGGAUCACCCAUGUAAU,–,–,11.3,9.96,–
CCAGAUUUAGGAUAUACAUGAGGAUCACCCAUGUGGGAUUUAGUGCGGUUUAUGCAACGUAGAAGGAAAUCAGG,–,–,31.6,71.4,–
UUAGUGAUACUAGGAUAUAGGUAAGACUCUUAACUAGAAGGAGUAGGGACGAAUACAUGAGGAUCACCCAUGUGAUUCUGGUUG,–,–,21.6,26.3,–
GCCAAGCAGGGAGGAUAUACAGGCAAUAAGUGAUUAGAAGAACAAAACAUGAGGAUCACCCAUGUGAAGAAGGCCCAUUCGGAA,–,–,12.1,10.9,–
GGAUCGCUCUACAUGAGGAUCACCCAUGUGACUGAGCUAGAUAGAAGGAGAUGGCGAAAUACUUUCUAGGAUAUAUUGUAGCUA,–,–,8.05,8.08,–
GCGGUACAUGAGGAUCACCCAUGUGAUUUAACAGGUUUCAUCAGAAGGACUCACGGUUUGCGACAGUAGGAUAUGAAGGGUAAG,34.6,24.6,–,–,–
CAGGUUCGUACAGGAUAUGGUUACAUGAGGAUCACCCAUGUGCGGUGAGCUGAUUAGUGCACAGUCCAGAAGGGUAGGAUAACA,852,684,–,–,–
ACGGCAUGGAAGAAGGAGUACAUGAGGAUCACCCAUGUAGGGUAGCGCGUCCACAUCCAAUAAGACUAGGAUAUUCUUGCAGAU,–,–,39.8,83.2,–
UCAUUGAGAGUCAUCCAGCGUUAAUGGGAUACCAGAGUUCUUUUACUCCCUUGGCAGCCCGGAACAUGAGGAUCACCCAUGUCUG,–,–,–,–,apparent Kd [7]: 34.9 nM; apparent Kd [8]: 80.8 nM
ACAUGAGGAUCACCCAUGUAAACAAGGUUGGAGACCCGCAAUGAGGAUAUCAUAAAGAAACCCAAUGAGAAGGCAUGAUCACAA,22.3,17.2,–,–,–

Sequence,apparent Kd [1] [nM],apparent Kd [2] [nM],apparent Kd [3] [nM],apparent Kd [4] [nM],also measured
AAAGAACAAGGAUAUACAUGAGGAUCACCCAUGUCACAGAUAGUAGAACCACAAGCAUGUAGAAGGUGAGUCUA,–,–,11.5,9.61,–
GCUCGAGGGCAAGGAUAUAGGGAGAAACAACGCCUAGAAGGUGCACACAUGAGGAUCACCCAUGUUUCUCUAUGACGGAUCAUC,–,–,18.1,17.3,–
AGACAAAAGGAGAAGGAGGUAAAGAUAUAAAGGUGAAGUAAUGGACAUGAGGAUCACCCAUGUACCUAGGAUAUCCAGGGCGAU,–,–,26.8,33.6,–
GACGAACAUGAGGAUCACCCAUGUUAACCGAUCACCACGUUCAGAAGGAGGGACAUAACGAGCACCUAGGAUAUGACCAAACAC,24.2,14.1,–,–,–
AGAAUGACAAAAUUGCAACAUGAGGAUCACCCAUGUGAUACAAGAAGGACAAACCGCUCAAGAGUGUAGGAUAUUGUGGAAAUC,25.6,19.6,–,–,–
CGCCUACAGGUGUACUAUUGUGGUGAAGAUACCAGAUAGCCCAAUAUCCCUUGGCAGCUUCAGACAUGAGGAUCACCCAUGUAUC,–,–,–,–,apparent Kd [7]: 15.5 nM; apparent Kd [8]: 27.6 nM
ACAUAUUCCAGAGGAUAUUGUGGUAUCCAGUUAAGGAGAUCUUACAUGAGGAUCACCCAUGUGGACAAGAAGGCUGAACGCUCC,21.6,14.7,–,–,–
ACCUUACAUGAGGAUCACCCAUGUCGUGAUACCAGAAACCACGUAUUCCCUUGGCAGCACACCCGUGAUGAGAUUGUCGGUUUUG,–,–,–,–,"apparent Kd (designed as: ON switch for theophylline, no ligand): 57.4 nM; apparent Kd (ligand present: theophylline, designed as: ON switch for theophylline): 88 nM"
UCUAACAUGAGGAUCACCCAUGUACCGUCCCGAGGACCGGUACGGCCGCCACUCGUCUUGCUAAAACUGAAGUGAUCACAAGCCU,–,–,–,–,apparent Kd [5]: 20.2 nM; apparent Kd [6]: 30.8 nM
CAGUUACUGUAGAAGGAUAUCAUUAAUACGGAUAUAGGAUAUACUCCGGGUGGAAUCGUGAACAUGAGGAUCACCCAUGUUUCG,–,–,10.2,8.6,–
CGAACUAGCUAGAAGGAACAGGCGACUAAAGUGUUAGGAUAUAGGCGUAUGUGCAGACAUGAGGAUCACCCAUGUGUCGAAUUU,–,–,17.8,14.7,–
UAGCAGUUCACAGGAUAUAGUUUGCGAUAAGUUUAUUUAUGAGAGACAUGAGGAUCACCCAUGUACUAGAAGGGUGAGAAAUAA,461,130,–,–,–
ACUGCGCACGGGCUCCACAUGAGGAUCACCCAUGUUGAACUGAGAAGGGAAAGAAGAAACUACAUUCAGGAUAUCAUUUCACCA,–,–,44.5,46.6,–
GACAUGGGACAGAAGGCGCGUCACAUUUUUAUGCGAGGAUAUGUCACUACAUGAGGAUCACCCAUGUGAGUUGGGAUCUCGAAA,–,–,26.5,64.1,–
AAUUGUGCAGGAUAUUCACAGGUGAACAUGAGGAUCACCCAUGUAGCAUGAGGUGUAAUCGAAGAAGGGCAGGUCC,–,–,109,72.8,–
UCCAUACGGUAGGAUAUAUGUACCCAGAAGGGCAUAGAAGGACCCACAUGAGGAUCACCCAUGUUCCUUUGGUG,–,–,24.4,30.5,–
AGUCUUCUCGUAAGGAUAUUUAGGAAUUCAUCUCCAAAGAAGGUACAUGAGGAUCACCCAUGUGAAGGGCUUUU,–,–,12.8,24.8,–
UGGCCAGAACCUUUUGUGGCCACAUGAGGAUCACCCAUGUGCGAGGAUAUCCCAUCCGGUCCGGCGGAGAAGGCGCGUAUCGGC,34.4,30.1,–,–,–
CGAUUACAUGAGGAUCACCCAUGUCAGGAUAUAAUUUGCACAGCCGGGCAGGCCGUGGUUAGAAGGGACGUACA,–,–,9.09,8.75,–
ACUCCACAUGAGGAUCACCCAUGUUAUAAGUAGGUAGGAUAUCACACAAACUUACAUGGAUGAGAAGGACCGGUCC,328,210,–,–,–
GCCACGCUAGAAGGAUAUUUGCCAUAAGUACGGAAAGAAGGUCUCGCCGGAUCGAACAUGAGGAUCACCCAUGUGUGGGUCAGA,43.8,26,–,–,–
GCUGAUAUCAAGAAGGCGAUCAGGGAAUAAGAGACAUGAGGAUCACCCAUGUACGCCAUUUGUAUCGAGGAUAUUGAAAAUAGG,24.4,7.42,–,–,–
AGAACCCAGUAAGGAUAUGAUGAGUCUAUACAACAUGAGGAUCACCCAUGUCCGAGGAAACUAGAUCAGAAGGUACAAGAAAAG,73.8,17.6,–,–,–
